Source: ChEMBL document CHEMBL1137761, “Synthesis and activity evaluation of phenylurea derivatives as potent antitumor agents” (Bioorg Med Chem, 2009)
Values belong to the molecule of their own block, whether it stands above or below them. Active and inactive are the calls of the source. The calls are words filed in the database; no cut-off is given here.

What was measured:
[1] = tested on: CCRF-CEM; experiment: Cell cycle arrest in human CEM cells assessed as accumulation at G2/M phase at 3.2 uM after 18 hrs by flow cytometry; format: functional
In short: (§1)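 CEM cells grown in RPMI-1640 with 10% heat-inactivated FCS at 37 °C, 5% CO2, exposed to compound for 18 h at 37 °C. Fixed in 70% ethanol 18 h at 4 °C, RNase A (50 µg/ml) 0.5 h at 37 °C, then propidium iodide (final 50 µg/ml) 0.5 h at 4 °C. Flow cytometry on 10^4 cells per sample gave phase distribution.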

[2] = tested on: CCRF-CEM; experiment: Induction of apoptosis in human CEM cells at 3.2 uM after 18 hrs by flow cytometry; format: functional
In short: (§2)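 CEM cells exposed 18 h at 37 °C, then ethanol-fixed, RNase-treated and stained with propidium iodide (final 50 µg/ml). Flow cytometry on 10^4 cells per sample. Dead cells were scored as the population left of the G1/G0 peak, reflecting DNA degradation, and reported as percent.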

[3] = tested on: CCRF-CEM; experiment: Cytotoxicity against human CEM cells after 72 hrs by MTT assay; format: functional, cell-based
In short: (§3)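 Cells kept in RPMI-1640 with 10% heat-inactivated FCS plus penicillin/streptomycin at 37 °C, 5% CO2. Seeded at 1 × 10^5 cells per well and treated at 0.001–100 µM for 72 h at 37 °C. Viability read by MTT. IC50 was the concentration killing 50% relative to untreated controls, by non-linear regression. Duplicate wells, three independent experiments.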

[4] = tested on: CCRF-CEM; experiment: Cell cycle arrest in human CEM cells assessed as accumulation at G0/G1 phase at 3.2 uM after 18 hrs by flow cytometry; format: functional; in short: as §1
[5] = tested on: CCRF-CEM; experiment: Cell cycle arrest in human CEM cells assessed as accumulation at S phase at 3.2 uM after 18 hrs by flow cytometry; format: functional; in short: as §1
[6] = tested on: CCRF-CEM; experiment: Cell cycle arrest in human CEM cells assessed as accumulation at S phase at 3.3 uM after 18 hrs by flow cytometry; format: functional; in short: as §1
[7] = tested on: CCRF-CEM; experiment: Cell cycle arrest in human CEM cells assessed as accumulation at G2/M phase at 3.3 uM after 18 hrs by flow cytometry; format: functional; in short: as §1
[8] = tested on: CCRF-CEM; experiment: Induction of apoptosis in human CEM cells at 3.3 uM after 18 hrs by flow cytometry; format: functional; in short: as §2
[9] = species on record: Bos taurus; experiment: Inhibition of calf brain beta-tubulin polymerization at 3.3 uM after 30 mins by spectrophotometry
In short: (§4)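 Calf brain tubulin (100 µL at 1 mg/ml) was mixed with 400 µL buffer: 0.1 M MES, 1 mM EGTA, 0.5 mM MgCl2, 0.1 mM EDTA, 2.5 M glycerol. Compound or solvent control was added, then GTP to a final 1 mM. OD340 was read at 0 min (baseline) and at 30 min, with assembly at room temperature.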

[10] = tested on: CCRF-CEM; experiment: Cell cycle arrest in human CEM cells assessed as accumulation at G0/G1 phase at 3.3 uM after 18 hrs by flow cytometry; format: functional; in short: as §1
[11] = tested on: CCRF-CEM; experiment: Cell cycle arrest in human CEM cells assessed as accumulation at S phase at 6.4 uM after 18 hrs by flow cytometry; format: functional; conditions: in the assay text read “10 uM” for “6.4 uM”; in short: as §1
[12] = tested on: CCRF-CEM; experiment: Cell cycle arrest in human CEM cells assessed as accumulation at G2/M phase at 6.4 uM after 18 hrs by flow cytometry; format: functional; conditions: in the assay text read “10 uM” for “6.4 uM”; in short: as §1
[13] = tested on: CCRF-CEM; experiment: Induction of apoptosis in human CEM cells at 6.4 uM after 18 hrs by flow cytometry; format: functional; conditions: in the assay text read “10 uM” for “6.4 uM”; in short: as §2
[14] = species on record: Bos taurus; experiment: Inhibition of calf brain beta-tubulin polymerization at 10 uM after 30 mins by spectrophotometry; in short: as §4
[15] = tested on: CCRF-CEM; experiment: Cell cycle arrest in human CEM cells assessed as accumulation at G0/G1 phase at 6.4 uM after 18 hrs by flow cytometry; format: functional; conditions: in the assay text read “10 uM” for “6.4 uM”; in short: as §1
[16] = tested on: CCRF-CEM; experiment: Cell cycle arrest in human CEM cells assessed as accumulation at G2/M phase at 10 uM after 18 hrs by flow cytometry; format: functional; conditions: in the assay text read “6.4 uM” for “10 uM”; in short: as §1
[17] = tested on: CCRF-CEM; experiment: Induction of apoptosis in human CEM cells at 10 uM after 18 hrs by flow cytometry; format: functional; conditions: in the assay text read “6.4 uM” for “10 uM”; in short: as §2
[18] = species on record: Bos taurus; experiment: Inhibition of calf brain beta-tubulin polymerization at 6.4 uM after 30 mins by spectrophotometry; in short: as §4
[19] = tested on: CCRF-CEM; experiment: Cytotoxicity against human CEM cells after 24 hrs by MTT assay; format: functional, cell-based
In short: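 CEM cells treated at a range of concentrations for 24 h. Cell death measured by MTT.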

[20] = tested on: Daudi; experiment: Cytotoxicity against human Daudi cells after 72 hrs by MTT assay; format: functional, cell-based; in short: as §3
[21] = tested on: MCF7; experiment: Cytotoxicity against human MCF7 cells after 72 hrs by MTT assay; format: functional, cell-based; conditions: MCF7, 72 h; in short: as §3
[22] = tested on: Bel-7402; experiment: Cytotoxicity against human Bel7402 cells after 72 hrs by MTT assay; format: functional, cell-based; conditions: Bel-7402, 72 h; in short: as §3
[23] = tested on: DU-145; experiment: Cytotoxicity against human DU145 cells after 72 hrs by MTT assay; format: functional, cell-based; conditions: DU-145, 72 h; in short: as §3
[24] = tested on: PC-3; experiment: Cytotoxicity against human PC3 cells after 72 hrs by MTT assay; format: functional, cell-based; conditions: PC-3, 72 h; in short: as §3
[25] = Cytotoxicity against human DND1A cells after 72 hrs by MTT assay; format: functional, cell-based; in short: as §3
[26] = tested on: LoVo; experiment: Cytotoxicity against human LoVo cells after 72 hrs by MTT assay; format: functional, cell-based; in short: as §3
[27] = tested on: MIA PaCa-2; experiment: Cytotoxicity against human MIAPaCa2 cells after 72 hrs by MTT assay; format: functional, cell-based; conditions: MIA PaCa-2, 72 h; in short: as §3
[28] = tested on: CCRF-CEM; experiment: Cell cycle arrest in human CEM cells assessed as accumulation at G0/G1 phase at 10 uM after 18 hrs by flow cytometry; format: functional; conditions: in the assay text read “6.4 uM” for “10 uM”; in short: as §1
[29] = tested on: CCRF-CEM; experiment: Cell cycle arrest in human CEM cells assessed as accumulation at S phase at 10 uM after 18 hrs by flow cytometry; format: functional; conditions: in the assay text read “6.4 uM” for “10 uM”; in short: as §1

Compound: CC(Br)C(=O)Nc1cccc(C(=O)NC(N)=O)c1 (centres undefined)
Activity [1]: 63.2%
Activity [2]: 9.5%
IC50 [3]: 1470 nM
Activity [4]: 2%
Activity [5]: 25.3%

Compound: CC(=O)NC(=O)Nc1cccc(NC(=O)C(C)Br)c1 (centres undefined)
IC50 [3]: 10600 nM

Compound: O=C(CCCl)NC(=O)Nc1cccc(NC(=O)CBr)c1
IC50 [3]: 1900 nM

Compound: O=C(CBr)Nc1cccc(NC(=O)Nc2ccccc2)c1
IC50 [3]: 860 nM

Compound: NC(=O)NC(=O)c1cccc(NC(=O)CBr)c1
IC50 [3]: 725 nM

Compound: COc1cc(NC(=O)Nc2cccc(NC(=O)CBr)c2)cc(OC)c1OC
IC50 [3]: 1000 nM

inhibition [9]: inactive
Compound: O=CNC(=O)Nc1cccc(NC(=O)CBr)c1
Activity [6]: 12.9%
Activity [7]: 2%
Activity [8]: 52.6%
IC50 [3]: 850 nM
Activity [10]: 33.5%

Compound: COc1cc(NC(=O)Nc2cccc(NC(=O)C(C)Br)c2)cc(OC)c1OC (centres undefined)
IC50 [3]: 3990 nM

Compound: CC(Br)C(=O)NC(=O)Nc1cccc(NC(=O)C(C)Br)c1 (centres undefined)
IC50 [3]: 1340 nM

inhibition [14]: inactive
Compound: O=C(CI)Nc1cccc(NC(=O)NCCCl)c1
Activity [11]: 30.1%
Activity [12]: 2.6%
Activity [13]: 33.2%
IC50 [3]: 100 nM
Activity [15]: 34.1%

Compound: CC(Br)C(=O)Nc1cccc(NC(=O)NC(=O)CCCl)c1 (centres undefined)
IC50 [3]: 2050 nM

Compound: CC(Br)C(=O)Nc1cccc(NC(=O)NC=O)c1 (centres undefined)
IC50 [3]: 10200 nM

Compound: O=C(CBr)Nc1cccc(NC(=O)NCCCl)c1
IC50 [3]: 770 nM

inhibition [18]: inactive
Compound: O=C(CBr)NC(=O)Nc1cccc(NC(=O)CBr)c1
Activity [16]: 13.2%
Activity [17]: 24.8%
Activity [19]: Dose-dependent effect
IC50 [3]: 560 nM
IC50 [20]: 380 nM
IC50 [21]: 590 nM
IC50 [22]: 4070 nM
IC50 [23]: 1280 nM
IC50 [24]: > 100000 nM
IC50 [25]: 510 nM
IC50 [26]: 1990 nM
IC50 [27]: 2810 nM
Activity [28]: 48.3%
Activity [29]: 13.7%

Compound: CC(=O)NC(=O)Nc1cccc(NC(=O)CBr)c1
IC50 [3]: 3200 nM

Compound: CC(Br)C(=O)Nc1cccc(NC(=O)NCCCl)c1 (centres undefined)
IC50 [3]: 22700 nM
